Published values from different studies.
Compare with care: the assays were run in different laboratories.
Target: Dual specificity protein kinase CLK1 (CLK1, Homo sapiens, UniProt P49759)

Structure (SMILES)	observed	mode	method	concentration	endpoint	result
C1=C/COCc2cc(ccc2OCCN2CCCC2)Nc2nccc(n2)-c2cccc(c2)COC/1	binding			0.1 µM	remaining binding	27%
Cc1ccc(NC(=O)c2ccnc(C(F)(F)F)c2)cc1-c1cc(OCCO)nc(N2CCOCC2)c1	binding		competition with immobilised ligand	1 µM	remaining binding	92%
COc1ccc2oc(-c3ccc4nc(N)oc4c3)c/c(=N\c3ccccc3NC(=O)CCN)c2c1	binding			1 µM	remaining binding	94%
Cc1cc(O)c(-c2ccc([C@@H](C)CN(C)C)cc2)c2c1[nH]c(=O)c1sccc12	enzyme activity	inhibitor		0.1 µM	inhibition	-7.55%
CN1CCN(C(=O)c2ccc(NC(=O)Nc3ccc(N(C)c4ccnc(Nc5ccc(CS(C)(=O)=O)cc5)n4)cc3)cc2)CC1	binding		competition with immobilised ligand	1 µM	remaining binding	84%
C=CC(=O)N1CCC([C@@H]2CCNc3c(C(N)=O)c(-c4ccc(Oc5ccccc5)cc4)nn32)CC1	enzyme activity	inhibitor		1 µM	inhibition	19%
C#Cc1cc(-c2cc(Nc3nc(N[C@@H](C)c4ccc(F)cn4)ncc3Cl)n[nH]2)ccc1C=O	enzyme activity	inhibitor		0.2 µM	inhibition	34.2%
C=CC(=O)N1CCC[C@@H](n2nc(-c3ccc(Oc4ccccc4)cc3)c3c(N)ncnc32)C1	enzyme activity	inhibitor		1 µM	inhibition	23%
CCCCC(=O)Nc1ccc(-c2ccc3ncn(CCC)c(=O)c3c2)cn1	binding		competition with immobilised ligand	0.5 µM	remaining binding	79%
